In brackets after ≈: the same amount, converted by molar mass.

The test system of series [1] is Plasma. Description: Cmax in healthy human plasma assessed as metabolite BAY 78-1787 Cmax at 80 mg, po administered as single ascending doses during 10 hrs overnight fasting state. The arrangement: dose 80 mg, route oral. In kind it is ADME, organism-based. Particulars: in vivo. A digest of the protocol: (§1)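 Healthy Caucasian male volunteers, single oral dose of 80 mg as four 20-mg immediate-release tablets, taken with 240 ml water after a 10-h overnight fast. Lithium-heparin venous blood was drawn predose and at 0.25–14 h, and plasma was stored frozen. Metabolites M1/M2/M3 were measured by LC/MS-MS (positive-ion MRM, deuterated internal standard). Noncompartmental analysis, AUC by log-linear trapezoidal rule extrapolated to infinity (Clast/kel), geometric means.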

The test system of series [2] is Plasma. The series can be described thus: AUC (0 to infinity) in healthy human plasma assessed as metabolite BAY 78-1787 AUC (0 to infinity) at 80 mg, po administered as single ascending doses during 10 hrs overnight fasting state. Format: ADME, organism-based. To be noted: in vivo. Also on record: dose 80 mg, time infinity, route oral. The procedure, abridged: as §1

Series [3] deals with Plasma. Description: Half-life in healthy human plasma assessed as metabolite BAY 78-1787 half-life at 80 mg, po administered as single ascending doses during 10 hrs overnight fasting state. In kind it is ADME, organism-based. Particulars: in vivo. A digest of the protocol:
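Healthy Caucasian male volunteers, single oral dose with 240 ml water after a 10-h overnight fast. Heparinised venous blood was drawn predose and at 0.25–14 h. Plasma was stored frozen. Parent drug and metabolites M1–M3 were measured by LC/MS-MS (MRM, deuterated internal standard). Noncompartmental analysis gave Cmax observed, t1/2 = 0.693/kel (terminal regression) and MRT = AUMC/AUC. Values are geometric means.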

Series [4] deals with Plasma. Description: Ratio of AUC (0 to infinity) for metabolite BAY 78-1787 to AUC (0 to infinity) for compound in healthy human plasma at 40 mg, po administered as single dose for 3 days measured after 1 day. To be noted: in vivo, 24 h. In kind it is ADME, organism-based. A digest of the protocol:
(§2)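 Healthy Caucasian men (8 active, 4 placebo per dose) dosed with tablets daily for 3 days after 10-h fast. Plasma sampled 0.25–14 h after first and last doses. Parent and metabolites M1–M3 measured by LC/MS-MS (200 µl plasma). Metabolic ratio is metabolite AUC0-∞ divided by parent AUC0-∞ (log-linear trapezoidal, extrapolated by last concentration/kel). First vs third dose compared by paired t test.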

Series [5] has as its system Plasma. Description: Ratio of AUC (0 to infinity) for metabolite BAY 78-1787 to AUC (0 to infinity) for compound in healthy human plasma at 40 mg, po administered as single dose for 3 days measured after 3 days. Format: ADME, organism-based. Particulars: in vivo, 72 h. A digest of the protocol:
as §2

Series [6] relates to Plasma. The series can be described thus: Ratio of AUC (0 to infinity) for metabolite BAY 78-1787 to AUC (0 to infinity) for compound in healthy human plasma at 80 mg, po administered as single dose for 3 days measured after 1 day. In kind it is ADME, organism-based. Particulars: in vivo, 24 h. The procedure, abridged: as §2
Series [7] relates to Plasma. The series can be described thus: Ratio of AUC (0 to infinity) for metabolite BAY 78-1787 to AUC (0 to infinity) for compound in healthy human plasma at 80 mg, po administered as single dose for 3 days measured after 3 days. In kind it is ADME, organism-based. Particulars: in vivo, 72 h. A digest of the protocol:
as §2

The test system of series [8] is Plasmodium falciparum. Description: Antimalarial activity against Plasmodium falciparum K1 in human plasma assessed as inhibition of hypoxanthine uptake by intraerythrocytic malaria parasites by hypoxanthine incorporation assay. Format: functional, organism-based. A digest of the protocol:
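K1 or TM90-C2A parasites were sorbitol-synchronized and cultured in RPMI 1640. Drug was diluted in drug-free human serum (0.04–40 ng/ml) or subject plasma was diluted twofold (8–8,192). Parasites were added at 2% hematocrit, 1% parasitemia (>95% rings), and [3H]hypoxanthine uptake was measured over 48 h. IC50 or ID50 came from concentration or dilution-response curves. Equivalent concentration = ID50 × IC50.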

For series [9], the system named is Plasma. The series can be described thus: Cmax in healthy human plasma assessed as metabolite BAY 78-1787 Cmax at 40 mg, po administered as two 20 mg immediate release tablets daily for 3 days during 10 hrs overnight fasting state measured after 1 day. Also on record: dose 40 mg, route oral. Particulars: in vivo, 24 h. In kind it is ADME, organism-based. The procedure, abridged:
(§3)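 Healthy Caucasian male volunteers took 40 mg (two 20-mg IR tablets) or 80 mg (four tablets) orally once daily for 3 days, with 240 ml water after a 10-h fast. Plasma was sampled predose to 14 h after the first and last doses. M1/M2/M3 were quantified by LC/MS-MS MRM against a D4-labelled internal standard. Cmax was read from observed data and AUC by log-linear trapezoidal rule, noncompartmental, geometric means.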

The subject of series [10] is Plasma. The series can be described thus: Cmax in healthy human plasma assessed as metabolite BAY 78-1787 Cmax at 40 mg, po administered as two 20 mg immediate release tablets daily for 3 days during 10 hrs overnight fasting state measured after 3 day. In kind it is ADME, organism-based. Particulars: in vivo, 72 h. The arrangement: dose 40 mg, route oral. The procedure, abridged: as §3

Series [11] deals with Plasma. The series can be described thus: AUC in healthy human plasma assessed as metabolite BAY 78-1787 AUC at 40 mg, po administered as two 20 mg immediate release tablets daily for 3 days during 10 hrs overnight fasting state measured after 1 day. In kind it is ADME, organism-based. Also on record: dose 40 mg, time < 10 hr, route oral. To be noted: in vivo. A digest of the protocol:
as §3

The test system of series [12] is Plasma. Description: AUC in healthy human plasma assessed as metabolite BAY 78-1787 AUC at 40 mg, po administered as two 20 mg immediate release tablets daily for 3 days during 10 hrs overnight fasting state measured after 3 day. Format: ADME, organism-based. Also on record: time < 10 hr, dose 40 mg, route oral. Particulars: in vivo. A digest of the protocol:
as §3

In series [13] the test system is Plasma. Description: Tmax in healthy human plasma assessed as metabolite BAY 78-1787 Tmax at 40 mg, po administered as two 20 mg immediate release tablets daily for 3 days during 10 hrs overnight fasting state measured after 1 day. Format: ADME, organism-based. Particulars: in vivo, 24 h. A digest of the protocol: (§4)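 Healthy Caucasian men (8 active, 4 placebo per dose) dosed with tablets daily for 3 days after 10-h fast. Lithium-heparin plasma sampled predose and 0.25–14 h after day-1 and day-3 doses, stored frozen. Parent and M1–M3 quantified by LC/MS-MS in positive-ion MRM. Tmax taken directly from observed individual data.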

Series [14] deals with Plasma. Description: Tmax in healthy human plasma assessed as metabolite BAY 78-1787 Tmax at 40 mg, po administered as two 20 mg immediate release tablets daily for 3 days during 10 hrs overnight fasting state measured after 3 day. In kind it is ADME, organism-based. To be noted: in vivo, 72 h. A digest of the protocol: as §4
Series [15] deals with Plasma. The series can be described thus: Half life in healthy human plasma assessed as metabolite BAY 78-1787 Half life at 40 mg, po administered as two 20 mg immediate release tablets daily for 3 days during 10 hrs overnight fasting state measured after 1 day. To be noted: in vivo, 24 h. Format: ADME, organism-based. A digest of the protocol: (§5)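 Healthy Caucasian males took tablets once daily for 3 days with 240 ml water after a 10-h fast. Heparinised blood was drawn predose and at 0.25–14 h after the first and last doses. Plasma parent drug and metabolites M1–M3 were measured by LC/MS-MS (MRM, deuterated internal standard). Noncompartmental analysis gave Cmax observed, t1/2 = 0.693/kel and MRT = AUMC/AUC. Values are geometric means.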

Series [16] has as its system Plasma. Description: Half life in healthy human plasma assessed as metabolite BAY 78-1787 Half life at 40 mg, po administered as two 20 mg immediate release tablets daily for 3 days during 10 hrs overnight fasting state measured after 3 day. In kind it is ADME, organism-based. To be noted: in vivo, 72 h. The procedure, abridged:
as §5

Series [17] deals with Plasma. The series can be described thus: Cmax in healthy human plasma assessed as metabolite BAY 78-1787 Cmax at 80 mg, po administered as four 20 mg immediate release tablets daily for 3 days during 10 hrs overnight fasting state measured after 1 day. In kind it is ADME, organism-based. Also on record: dose 80 mg, route oral. To be noted: in vivo. A digest of the protocol:
as §3

The subject of series [18] is Plasma. Description: Cmax in healthy human plasma assessed as metabolite BAY 78-1787 Cmax at 80 mg, po administered as four 20 mg immediate release tablets daily for 3 days during 10 hrs overnight fasting state measured after 3 day. In kind it is ADME, organism-based. Also on record: dose 80 mg, route oral. To be noted: in vivo, 72 h. The procedure, abridged:
as §3

Series [19] concerns Plasma. The series can be described thus: AUC in healthy human plasma assessed as metabolite BAY 78-1787 AUC at 80 mg, po administered as four 20 mg immediate release tablets daily for 3 days during 10 hrs overnight fasting state measured after 1 day. Format: ADME, organism-based. Also on record: dose 80 mg, time < 10 hr, route oral. To be noted: in vivo. The procedure, abridged:
as §3

Series [20] deals with Plasma. Description: AUC in healthy human plasma assessed as metabolite BAY 78-1787 AUC at 80 mg, po administered as four 20 mg immediate release tablets daily for 3 days during 10 hrs overnight fasting state measured after 3 day. In kind it is ADME, organism-based. To be noted: in vivo. Also on record: dose 80 mg, time < 10 hr, route oral. A digest of the protocol:
as §3

Series [21] deals with Plasma. The series can be described thus: Tmax in healthy human plasma assessed as metabolite BAY 78-1787 Tmax at 80 mg, po administered as four 20 mg immediate release tablets daily for 3 days during 10 hrs overnight fasting state measured after 1 day. Format: ADME, organism-based. To be noted: in vivo, 24 h. The procedure, abridged:
as §4

The subject of series [22] is Plasma. The series can be described thus: Tmax in healthy human plasma assessed as metabolite BAY 78-1787 Tmax at 80 mg, po administered as four 20 mg immediate release tablets daily for 3 days during 10 hrs overnight fasting state measured after 3 day. To be noted: in vivo, 72 h. Format: ADME, organism-based. A digest of the protocol:
as §4

For series [23], the system named is Plasma. The series can be described thus: Half life in healthy human plasma assessed as metabolite BAY 78-1787 Half life at 80 mg, po administered as four 20 mg immediate release tablets daily for 3 days during 10 hrs overnight fasting state measured after 1 day. To be noted: in vivo, 24 h. Format: ADME, organism-based. A digest of the protocol: as §5
The subject of series [24] is Plasma. The series can be described thus: Half life in healthy human plasma assessed as metabolite BAY 78-1787 Half life at 80 mg, po administered as four 20 mg immediate release tablets daily for 3 days during 10 hrs overnight fasting state measured after 3 day. In kind it is ADME, organism-based. To be noted: in vivo, 72 h. The procedure, abridged: as §5

In the case of `C[C@H]1[C@H](N2C=CS(=O)(=O)CC2)O[C@@H]2O[C@]3(C)CC[C@H]4[C@H](C)CC[C@@H]1[C@@]24OO3`, the highest concentration (Cmax) in [1] stood at 121.1 ng/mL; in series [9] it was 51.7 ng/mL; in series [10], 47.8 ng/mL; in [17], 112.6 ng/mL; in series [18], 85.3 ng/mL. Further, the area under the curve (AUC) in [2] worked out at 315.4 ng·h/mL; in series [11], 112.6 ng·h/mL; in series [12], 112.3 ng·h/mL; in series [19], 296 ng·h/mL; in series [20], 255.2 ng·h/mL. For the same compound, the t1/2 came to 2.78 h in series [3]; 1.9 h in series [15]; 1.54 h in [16]; 2.13 h in series [23]; 1.63 h in series [24]. Besides, the Ratio in [4] was 0.63; in series [5], 0.62; in series [6] it was 0.89; in series [7] it was 0.79. Further, the 50% inhibitory concentration (IC50) in [8] turned out to be 1.7 ng/mL (≈ 4.26 nM). Further, the Tmax came out at 1.75 h in series [13], 1.75 h in series [14], 2 h in series [21] and 1.5 h in series [22].

By Cmax is commonly meant the highest concentration seen after dosing. One may read the AUC as the area under the concentration-time curve, a measure of exposure. A word on the IC50: it is the point on the concentration scale where inhibition reaches its midpoint. Usually Tmax stands for the time at which the peak concentration occurs.

The values above are taken from ChEMBL document CHEMBL1671864, “First assessment in humans of the safety, tolerability, pharmacokinetics, and ex vivo pharmacodynamic antimalarial activity of the new artemisinin derivative artemisone” (Antimicrob Agents Chemother, 2008).
